A short description of series [1]: Cleavage of niche-responsive LXR PAs. The series is classed as physicochemical. Particulars: 1 mM PA, 37 °C. In outline: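 Linker-bearing PAs at 1 mM in PBS. ROS-linked: 250 μM H2O2 + 50 μM CuSO4. NDEC-linked: 10 mM TCEP. SPDP-linked: 10 mM TCEP or 10 mM DTT. PBS-only controls. Incubated at 37 °C, 5% CO2; sampled at 24 h, 4 and 7 days; stored −20 °C. LC-MS: C18 UPLC column at 40 °C, electrospray 4.7 kV, capillary 350 °C, 150–2000 m/z, 120,000 resolution.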

The subject of the next series is ABCA1. The experiment in a line: ABCA1 and CD68 immunofluorescence in aortic roots. The series is classed as in vivo. Particulars: LDLR KO mice, eight weeks of twice weekly injections, versus PBS control, n≥6. In outline: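 LDLR KO male and female mice, obtained at 4 weeks, fed high-fat diet 14 weeks, then given tail-vein injections twice weekly for 8 weeks under isoflurane; PBS controls. Perfused with PBS and 2% paraformaldehyde; aortic roots sectioned. Blocked in TBST (0.1% Triton) with 10% horse serum 1 h RT; anti-CD68 (1:500) and anti-ABCA1 (1:1000) overnight 4 °C. Fluorescence pixel intensity quantified; two-factor ANOVA, Dunnett's vs PBS, n≥6.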

The test system of series [2] is cholesterol-laden macrophages. The experiment in a line: PA colocalization with cholesterol. The series is classed as cell-based. Particulars: 32 μM LXR or PA epitope equivalents, 24 hours.
For another series, the system named is RIP3. Put plainly: Liver toxicity by RIP3 expression. Conditions: mouse, in vivo.

Data on three molecules can be found in PMC8680456 (Advanced therapeutics, 2021).

Turning to “C16-VVAAEE-PEG4-K-PPPPP-K(Mtt) [ROS-LXR PA]”, the “PA cleavage after 1 week” value in series [1] (250 μM H2O2 + 50 μM CuSO4 in PBS, 1 week, LC-MS) is given as “completely cleaved”.

As to `O=C(O)Cc1cccc(OCCCN(Cc2cccc(C(F)(F)F)c2Cl)CC(c2ccccc2)c2ccccc2)c1` [LXR, GW3965], the “ABCA1 expression relative to number of CD68+ macrophages” value in the series with ABCA1 is listed as “significant increase in ABCA1 expression”. For the same molecule, the “confocal microscopy observation of cholesterol-laden macrophages” value in series [2] is reported as “appeared to be undergoing cell death”. Also, the “liver toxicity by RIP3 expression” value with RIP3 is listed as “Liver toxicity was observed”.

As for “C16-VVAAEE-PEG4-NDEC-K(LXR) [NDEC-LXR PA]”, the “PA cleavage by day 4” value in series [1] (10 mM TCEP in PBS, day 4, LC-MS) is listed as “complete cleavage”.
